Tests used:
A204 [1] = test: Anticancer activity against human A204 cells assessed as cell growth inhibition measured after 72 hrs by DAPI staining based analysis; assay type: functional
Method in brief: (§1)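 Cells were seeded and, after 24 h, DNA content was read as T0. Cells were then exposed to varying drug concentrations for a further 72 h (T72). Fixed cells were DAPI-stained and DNA content measured by automated imaging. T72 values were normalized to T0. GI50 is the concentration giving 50% growth inhibition between T0 and Ymax, obtained by curve fitting.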

A2780 = test: Anticancer activity against human A2780 cells assessed as cell growth inhibition measured after 72 hrs by DAPI staining based analysis; assay type: functional; method in brief: as §1
EFM-19 = test: Anticancer activity against human EFM-19 cells assessed as cell growth inhibition measured after 72 hrs by DAPI staining based analysis; assay type: functional
Method in brief: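 Cells seeded, DAPI-stained DNA content of fixed cells read by imaging 24 h after seeding (T0), and again after a further 72 h exposure to a range of drug concentrations (T72). T72 values were normalized to T0. Curve fits gave the concentration producing 50% growth inhibition relative to T0 and Ymax (GI50).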

HMCB cell line = test: Anticancer activity against human HMCB cells assessed as cell growth inhibition measured after 72 hrs by DAPI staining based analysis; assay type: functional
HOP-62 = test: Anticancer activity against human HOP-62 cells assessed as cell growth inhibition measured after 72 hrs by DAPI staining based analysis; assay type: functional
HT-29 = test: Anticancer activity against human HT-29 cells assessed as cell growth inhibition measured after 72 hrs by DAPI staining based analysis; assay type: functional
LOX IMVI = test: Anticancer activity against human LOX IMVI cells assessed as cell growth inhibition measured after 72 hrs by DAPI staining based analysis; assay type: functional
[2] = Anticancer activity against human MT-3 cells assessed as cell growth inhibition measured after 72 hrs by DAPI staining based analysis; assay type: functional
NCI-H747 = test: Anticancer activity against human NCI-H747 cells assessed as cell growth inhibition measured after 72 hrs by DAPI staining based analysis; assay type: functional
SK-N-AS = test: Anticancer activity against human SK-N-AS cells assessed as cell growth inhibition measured after 72 hrs by DAPI staining based analysis; assay type: functional
SK-N-FI = test: Anticancer activity against human SK-N-FI cells assessed as cell growth inhibition measured after 72 hrs by DAPI staining based analysis; assay type: functional
SN12C = test: Anticancer activity against human SN12C cells assessed as cell growth inhibition measured after 72 hrs by DAPI staining based analysis; assay type: functional
SW780 = test: Anticancer activity against human SW780 cells assessed as cell growth inhibition measured after 72 hrs by DAPI staining based analysis; assay type: functional
SW948 = test: Anticancer activity against human SW948 cells assessed as cell growth inhibition measured after 72 hrs by DAPI staining based analysis; assay type: functional
T47D = test: Anticancer activity against human T47D cells assessed as cell growth inhibition measured after 72 hrs by DAPI staining based analysis; assay type: functional
THP-1 = test: Anticancer activity against human THP-1 cells assessed as cell growth inhibition measured after 72 hrs by DAPI staining based analysis; assay type: functional
TK-10 = test: Anticancer activity against human TK-10 cells assessed as cell growth inhibition measured after 72 hrs by DAPI staining based analysis; assay type: functional
647-V = test: Anticancer activity against human 647-V cells assessed as cell doubling measured for 72 hrs by DAPI staining based analysis; assay type: functional
A204 [3] = test: Anticancer activity against human A204 cells assessed as cell doubling measured for 72 hrs by DAPI staining based analysis; assay type: functional
A-375 = test: Anticancer activity against human A-375 cells assessed as cell doubling measured for 72 hrs by DAPI staining based analysis; assay type: functional
Caov-3 cell line = test: Anticancer activity against human Caov-3 cells assessed as cell doubling measured for 72 hrs by DAPI staining based analysis; assay type: functional
[4] = Anticancer activity against human CML-T1 cells assessed as cell doubling measured for 72 hrs by DAPI staining based analysis; assay type: functional
DB = test: Anticancer activity against human DB cells assessed as cell doubling measured for 72 hrs by DAPI staining based analysis; assay type: functional
DLD-1 = test: Anticancer activity against human DLD-1 cells assessed as cell doubling measured for 72 hrs by DAPI staining based analysis; assay type: functional
ES-2 = test: Anticancer activity against human ES2 cells assessed as cell doubling measured for 72 hrs by DAPI staining based analysis; assay type: functional
FaDu = test: Anticancer activity against human FaDu cells assessed as cell doubling measured for 72 hrs by DAPI staining based analysis; assay type: functional
HCT-116 [5] = test: Anticancer activity against human HCT-116 cells assessed as cell doubling measured for 72 hrs by DAPI staining based analysis; assay type: functional
Hep 3B2 = test: Anticancer activity against human Hep3B cells assessed as cell doubling measured for 72 hrs by DAPI staining based analysis; assay type: functional
MDA-MB-175-VII = test: Anticancer activity against human MDA-MB-175-VII cells assessed as cell doubling measured for 72 hrs by DAPI staining based analysis; assay type: functional
MDA-MB-231 = test: Anticancer activity against human MDA-MB-231 cells assessed as cell doubling measured for 72 hrs by DAPI staining based analysis; assay type: functional
NCI-H526 = test: Anticancer activity against human NCI-H526 cells assessed as cell doubling measured for 72 hrs by DAPI staining based analysis; assay type: functional
OV-90 = test: Anticancer activity against human OV-90 cells assessed as cell doubling measured for 72 hrs by DAPI staining based analysis; assay type: functional
SK-MEL-28 = test: Anticancer activity against human SK-MEL-28 cells assessed as cell doubling measured for 72 hrs by DAPI staining based analysis; assay type: functional
SW 954 = test: Anticancer activity against human SW 954 cells assessed as cell doubling measured for 72 hrs by DAPI staining based analysis; assay type: functional
[6] = Anticancer activity against human TE 381.T cells assessed as cell doubling measured for 72 hrs by DAPI staining based analysis; assay type: functional
WiDr = test: Anticancer activity against human WiDr cells assessed as cell doubling measured for 72 hrs by DAPI staining based analysis; assay type: functional
YAPC = test: Anticancer activity against human YAPC cells assessed as cell doubling measured for 72 hrs by DAPI staining based analysis; assay type: functional
COLO 205 = test: Antitumor activity against human COLO 205 cells in xenograft model assessed as difference between median time to endpoint time of treated versus control group at 125 mg/kg; assay type: functional
HCT-116 [7] = test: Antitumor activity against human HCT-116 cells in xenograft model assessed as difference between median time to endpoint time of treated versus control group at 125 mg/kg; assay type: functional
SK-OV-3 = test: Antitumor activity against human SK-OV-3 cells in xenograft model assessed as difference between median time to endpoint time of treated versus control group at 62.5 mg/kg; assay type: functional
[8] = Antitumor activity against human MV-522 cells in xenograft model assessed as tumor growth delay at 62.5 mg/kg relative to control; assay type: functional
[9] = Toxicity in mouse xenografted with human COLO 205 cells at 500 mg/kg, ip administered three doses daily on 2 consecutive weeks; assay type: organism-based; conditions: in vivo, 336 h, time 2 weeks

## CC(C)Oc1ccc(C(=O)N[C@H](CNC(=O)CN(C)C)Cc2ccc(-c3cn4cccc([C@H](C)O)c4n3)cc2)cc1Cl [GSK-923295A]
A204 [1]
  GI50: 0.018 µM
A2780
  GI50: 0.013 µM
EFM-19
  GI50: 0.028 µM
HMCB cell line
  GI50: 0.025 µM
HOP-62
  GI50: 0.02 µM
HT-29
  GI50: 0.014 µM
LOX IMVI
  GI50: 0.025 µM
[2]
  GI50: 0.041 µM
NCI-H747
  GI50: 0.163 µM
SK-N-AS
  GI50: 0.038 µM
SK-N-FI
  GI50: 0.12 µM
SN12C
  GI50: 0.029 µM
SW780
  GI50: 0.03 µM
SW948
  GI50: 0.098 µM
T47D
  GI50: 0.029 µM
THP-1
  GI50: 0.012 µM
TK-10
  GI50: 0.049 µM
647-V
  Activity: 2.72
A204 [3]
  Activity: 1.46
A-375
  Activity: 3.04
Caov-3 cell line
  Activity: 2.17
[4]
  Activity: 2.88
DB
  Activity: 2.76
DLD-1
  Activity: 4.11
ES-2
  Activity: 3.69
FaDu
  Activity: 2.61
HCT-116 [5]
  Activity: 4.11
Hep 3B2
  Activity: 2.37
MDA-MB-175-VII
  Activity: 1.15
MDA-MB-231
  Activity: 2.32
NCI-H526
  Activity: 1.49
OV-90
  Activity: 1.87
SK-MEL-28
  Activity: 2.43
SW 954
  Activity: 1.62
[6]
  Activity: 1.92
WiDr
  Activity: 3.05
YAPC
  Activity: 2.14
COLO 205
  Time: >74 days
HCT-116 [7]
  Time: 10.4 days
SK-OV-3
  Time: 71.6 days
[8]
  Activity: 50%
[9]
  Activity: Non-Toxic

From ChEMBL document CHEMBL5705890, “Antitumor activity of an allosteric inhibitor of centromere-associated protein-E” (Proc Natl Acad Sci U S A, 2010)
